Screening results (PubChem BioAssay)
Beta cell apopt = beta cell apoptosis inhibition; protection from apoptosis, % (no concentration beside the values); 0.8% of 300,000 active; AID 435005; INS-1E cytokine-induced death, ATP luminescence, 48 h; percent of positive-control rescue, neutral wells zero;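 active means Every replicate reaches about 75%, or at least half do and their mean reaches it too, limit read from the data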;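 further: 0% = cytokine-treated negative control wells and 100% = positive control rescue; higher means more ATP so stronger rescue from cytokine killing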
MC4R antag cAMP = blocks human MC4R cAMP signaling. P32245. MC4R-expressing cells, MTII-stimulated cAMP, LANCE TR-FRET. inhibition, % at 6.5 µM. 0.48% of 360,000 active. AID 540295;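 active means inhibition above its plate's cutoff, the mean of tested wells on that plate plus 3 SD, cut at about 29% in these data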;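 further: 0% = Melanotan II alone and 100% = Melanotan II plus saturating MCL0020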
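System: U2OS cells stably expressing human melanocortin 4 receptor (MC4R). Reagent: Melanotan II challenge after compound preincubation. Doses: 6.5 µM. Times: 30-min compound, 1-h challenge, 1-h detection, room temperature. Measured by: TR-FRET with Eu-cAMP and labeled anti-cAMP, 671 nm. Replicates: singlicate.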
ANO1 activ = activates or potentiates the mouse TMEM16A chloride channel; Q8BHY3; HEK293 TMEM16A/YFP-H148Q/I152L, iodide quench fluorescence; hits give low values; B-score at 10 µM; 0.3% of 340,000 active;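 active means fluorescence-ratio B-score plate-corrected deviation score at least 3 library SD below zero, with starting fluorescence score within 5 deviations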;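 further: channel opened by trigger with iodide after compound preincubation; score built on the fluorescence ratio of max minus min over baseline; more negative score means more quench and so TMEM16A activation or potentiation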
Target sequence (Q8BHY3 whole entry, looked up): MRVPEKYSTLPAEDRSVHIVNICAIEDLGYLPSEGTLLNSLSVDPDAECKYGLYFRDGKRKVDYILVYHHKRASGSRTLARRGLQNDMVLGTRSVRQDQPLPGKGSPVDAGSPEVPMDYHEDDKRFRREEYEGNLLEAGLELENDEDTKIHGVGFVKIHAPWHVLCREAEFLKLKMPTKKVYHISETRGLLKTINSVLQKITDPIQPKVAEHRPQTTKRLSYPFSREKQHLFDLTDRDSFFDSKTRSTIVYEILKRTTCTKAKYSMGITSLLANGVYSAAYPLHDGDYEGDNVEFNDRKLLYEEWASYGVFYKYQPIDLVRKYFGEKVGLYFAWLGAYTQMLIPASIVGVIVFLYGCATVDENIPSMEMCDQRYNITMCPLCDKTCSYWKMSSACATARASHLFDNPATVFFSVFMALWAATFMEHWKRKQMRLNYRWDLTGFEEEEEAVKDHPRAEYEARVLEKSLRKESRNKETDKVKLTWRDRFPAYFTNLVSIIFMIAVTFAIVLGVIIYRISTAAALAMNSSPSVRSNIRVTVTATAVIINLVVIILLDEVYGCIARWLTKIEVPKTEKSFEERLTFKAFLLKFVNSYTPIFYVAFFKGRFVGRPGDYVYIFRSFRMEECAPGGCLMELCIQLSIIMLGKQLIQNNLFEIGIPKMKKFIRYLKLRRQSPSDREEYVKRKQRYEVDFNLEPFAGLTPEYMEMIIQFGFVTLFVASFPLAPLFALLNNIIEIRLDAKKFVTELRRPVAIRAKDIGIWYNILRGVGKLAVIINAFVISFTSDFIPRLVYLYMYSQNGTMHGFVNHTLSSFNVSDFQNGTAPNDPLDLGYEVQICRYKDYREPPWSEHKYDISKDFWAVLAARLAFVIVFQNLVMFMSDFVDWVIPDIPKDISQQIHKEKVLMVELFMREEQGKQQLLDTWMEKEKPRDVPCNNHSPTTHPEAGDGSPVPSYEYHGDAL
TMEM16A inh = inhibitors of mouse TMEM16A calcium-activated chloride channel | 1.2% of 310,000 active | normalized B-score (activity score, 25-100; higher = stronger inhibition) at 10 µM | HEK293 TMEM16A/YFP iodide influx fluorescence, ionomycin | Q8BHY3;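 active means ratio plate-corrected score three or more library SD toward inhibition, starting fluorescence score within five deviations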;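 further: score derived from kinetic fluorescence span divided by baseline fluorescence per well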
CSC inhib = blocks cancer stem cells; inhibition, % at 7.5 µM; 1.1% of 300,000 active; cancer stem cell-like cells viability, luminescence; AID 2717; in the data active means inhibition above about 75%; tested in HMLE shEcad cells
MC4R barr agon = activates human MC4R beta-arrestin recruitment; P32245; U2OS MC4R beta-arrestin complementation, luminescence; percent of melanotan II response, DMSO zero; activation, % at 8.9 µM; 0.98% of 360,000 active; AID 540308;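 active means activation above a per-plate cutoff, the mean activation of sample wells on that plate plus 3 SD, cut at about 8% in these data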
TMEM16A reconf = re-confirmation of mouse TMEM16A chloride channel inhibitors | shares compounds with TMEM16A inh | HEK293 TMEM16A/YFP-H148Q, iodide quench fluorescence; ionomycin added to raise cell calcium | inhibition, % at 10 µM | 39% of 2,300 active;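 active means mean duplicate percent inhibition, scaled so buffer wells are 0 and the reference blocker 100, over three buffer SD above buffer mean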
TMEM16A Ca cntr = calcium mobilization counter-screen hit for TMEM16A inhibitor series; AID 652231; shares compounds with TMEM16A inh; calcium response (% of ionomycin), % at 10 µM; TMEM16A/YFP HEK293, Fluo4 calcium mobilization; 2% of 2,300 active;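 active means duplicate-averaged calcium signal over 20% of the ionomycin maximum, relative to buffer baseline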;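 further: each well's signal is peak minus trough fluorescence divided by its pre-addition baseline; 0% = buffer wells and 100% = ionomycin wells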
YFP-HEK293 quench = counter-screen for TMEM16A inhibitors: effect in parental YFP-HEK293 cells; YFP ratio F(max-min)/F0 at 10 µM; shares compounds with TMEM16A inh; 2,300 tested, under 10 active; iodide YFP quench, ionomycin;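 active means yellow fluorescent protein signal ratio exceeding the buffer control mean by over 5 SD of those controls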;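 further: ratio is mean of duplicate wells from kinetic YFP trace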
ClC-1 rat inh = blocks the rat ClC-1 voltage-dependent chloride channel; shares compounds with TMEM16A inh; CHO ClC-1-YFP, iodide influx fluorescence quench; iodide control reads 0, buffer control 100; ratio percent, % at 10 µM; 2,300 tested, under 10 active;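 active means duplicate-mean ratio percent above the mean of iodide-only control wells, which defines zero, plus 5 of their SD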;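 further: higher percent means stronger block of ClC-1 iodide influx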
An asterisk follows results filed as active; i = inactive; ? = inconclusive; . = no result shown. In the library only some 3.8% were active in any assay of this set; here they are far more common.

SMILES	Beta cell apopt	MC4R antag cAMP	ANO1 activ	TMEM16A inh	CSC inhib	MC4R barr agon	TMEM16A reconf	TMEM16A Ca cntr	YFP-HEK293 quench	ClC-1 rat inh
C=C(c1ccc(O)cc1)c1ccc(O)cc1	-11	-4	i	100*	52	-3	24%*	i	-1.1	-15
CCOc1cc(/C=C2\N=C(SC)SC2=O)cc([N+](=O)[O-])c1OC(C)=O	-3	13	i	100*	-4	0	i	i	-0.94	-3
O=C1CCCC2=C1C1(CCCC1)N=C(Nc1nc3cc(-c4ccccc4)ccc3o1)N2	.	3	.	.	.	2	.	.	.	.
O=C(NCc1ccco1)c1ccccc1NS(=O)(=O)c1ccc(Br)s1	14	20	i	100*	26	0	i	i	-0.82	-22
O=c1ccn(Cc2ccccc2)cc1	-5	11	i	i	-27	-1	.	.	.	.
Cc1cc(C2(c3ccc(O)c(C)c3)C(=O)Nc3ccccc32)ccc1O	5	10	i	100*	?	8	i	i	-1.2	-27
Cc1ccc(Cn2ccc(NC(=O)c3nn(C)cc3[N+](=O)[O-])n2)cc1	-25	1	i	i	.	-3	.	.	.	.
CCCCN(C)C(=O)c1nc2ccccn2c1CN1CCN(c2ncccn2)CC1	0	-7	i	i	-9	1	.	.	.	.
CC(=O)c1sc(-c2ccc(F)cc2)cc1NS(=O)(=O)c1ccc(C)cc1	-6	-2	i	i	1	0	.	.	.	.
CCOC(=O)c1nc(C)nc(Sc2n[nH]c(-c3cc(C(F)(F)F)cc(C(F)(F)F)c3)n2)c1C	-6	-6	i	25*	44	0	30%*	i	-0.99	-22
Cc1cccc(OCCC(=O)Nc2ccc(C)c(S(=O)(=O)N3CCCCC3)c2)c1	-2	22	i	25*	-3	5	34%*	i	-1.1	-13
Cc1cccc(OCCCCc2c(C)n[nH]c2C)c1C	39	11	i	100*	25	1	i	i	-1.1	-16
C/C(=C\C(=O)c1ccc(F)cc1)NCc1ccc2c(c1)OCO2	2	1	-52*	100*	21	-2	i	i	-1.2	-18
S=C(NCC1CCCO1)Nc1ccc(Nc2ccccc2)cc1 (centres undefined)	.	0	i	100*	0	0	i	i	-0.84	-8
COc1cccc(C(=O)NC(=S)Nc2ccc3c4c(cccc24)CC3)c1	0	0	i	i	-4	0	i	i	-0.52	-6
COc1ccc(C(CNC(=O)CSc2ccccc2F)N2CCOCC2)cc1 (centres undefined)	1	3	i	i	-8	0	.	.	.	.
CCOC(=O)N1CCC(=C2c3ccc(Cl)cc3CCc3cccnc32)CC1	-1	2	i	25*	18	0	i	i	-1.1	-16
O=C(O)C(Cc1cccs1)c1cccs1 (centres undefined)	.	13	i	.	.	-1	.	.	.	.
COc1ccc(N=c2oc3c(OC)cccc3cc2C(=O)NCc2ccco2)cc1OC	13	12	i	i	.	-1	i	i	-1.1	2
CCOC(=O)c1c(C)[nH]c(C(=O)N/N=C/c2cc([N+](=O)[O-])ccc2O)c1C	35	-8	i	25*	-11	-2	20%*	i	-1.1	-8
